Assay results published in ChEMBL document CHEMBL3046804, “Synthesis and fungicidal activity of novel 3-(substituted/unsubstituted phenylselenonyl)-1-ribosyl/deoxyribosyl-1H-1,2,4-triazole” (2012).

Key:
Type in all cases: functional
Fusarium oxysporum [1] = assay: Fungitoxicity against Fusarium oxysporum assessed as inhibition of mycelia growth at 28 +/- 1 degC at 1000 ug/mL for 96 hr by poisoned food technique
Procedure, shortened: (§1)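 Poisoned food technique in Czapek's agar dishes, with test compound incorporated at 10, 100 or 1000 μg/mL. Fungus inoculated at the dish centre and incubated 96 h at 28 ± 1 °C. Percent inhibition = 100 × (mean hyphal diameter in control − mean hyphal diameter in test) / mean hyphal diameter in control. Three replicate assays per treatment and six replicate controls. Griseofulvin and Dithane M-45 served as standards.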

Penicillium citrinum [2] = assay: Fungitoxicity against Penicillium citrinum assessed as inhibition of mycelia growth at 28 +/- 1 degC at 10 ug/mL for 96 hr by poisoned food technique; procedure, shortened: as §1
Penicillium citrinum [3] = assay: Fungitoxicity against Penicillium citrinum assessed as inhibition of mycelia growth at 28 +/- 1 degC at 100 ug/mL for 96 hr by poisoned food technique; procedure, shortened: as §1
Fusarium oxysporum [4] = assay: Fungitoxicity against Fusarium oxysporum assessed as inhibition of mycelia growth at 28 +/- 1 degC at 10 ug/mL for 96 hr by poisoned food technique; procedure, shortened: as §1
Penicillium citrinum [5] = assay: Fungitoxicity against Penicillium citrinum assessed as inhibition of mycelia growth at 28 +/- 1 degC at 1000 ug/mL for 96 hr by poisoned food technique; procedure, shortened: as §1
Fusarium oxysporum [6] = assay: Fungitoxicity against Fusarium oxysporum assessed as inhibition of mycelia growth at 28 +/- 1 degC at 100 ug/mL for 96 hr by poisoned food technique; procedure, shortened: as §1

SMILES	inhibition at 1000 µg/mL (Fusarium oxysporum [1])	inhibition at 10 µg/mL (Penicillium citrinum [2])	inhibition at 100 µg/mL (Penicillium citrinum [3])	inhibition at 10 µg/mL (Fusarium oxysporum [4])	inhibition at 1000 µg/mL (Penicillium citrinum [5])	inhibition at 100 µg/mL (Fusarium oxysporum [6])
Cc1ccc([Se](=O)(=O)c2ncn([C@@H]3O[C@H](CO)[C@@H](O)[C@H]3O)n2)cc1	88%	69%	78%	62%	80%	80%
CC(=O)OC[C@H]1O[C@@H](n2cnc([Se](=O)(=O)c3ccccc3)n2)C[C@@H]1OC(C)=O	45%	23%	32%	25%	42%	33%
CC(=O)OC[C@H]1O[C@@H](n2cnc([Se](=O)(=O)c3ccccc3)n2)[C@H](OC(C)=O)[C@@H]1OC(C)=O	41%	12%	30%	15%	38%	32%
CC(=O)OC[C@H]1O[C@@H](n2cnc([Se](=O)(=O)c3ccc([N+](=O)[O-])cc3)n2)[C@H](OC(C)=O)[C@@H]1OC(C)=O	65%	24%	41%	30%	62%	55%
CC(=O)OC[C@H]1O[C@@H](n2cnc([Se](=O)(=O)c3ccc(Cl)cc3)n2)[C@H](OC(C)=O)[C@@H]1OC(C)=O	55%	22%	39%	14%	53%	29%
COc1ccc([Se](=O)(=O)c2ncn([C@H]3C[C@H](OC(C)=O)[C@@H](COC(C)=O)O3)n2)cc1	65%	24%	35%	17%	64%	25%
COc1ccc([Se](=O)(=O)c2ncn([C@@H]3O[C@H](CO)[C@@H](O)[C@H]3O)n2)cc1	100%	39%	49%	55%	99%	68%
O=[Se](=O)(c1ccccc1)c1ncn([C@@H]2O[C@H](CO)[C@@H](O)[C@H]2O)n1	82%	35%	42%	50%	89%	65%
O=[Se](=O)(c1ccc(Cl)cc1)c1ncn([C@@H]2O[C@H](CO)[C@@H](O)[C@H]2O)n1	100%	36%	65%	44%	97%	72%
CC(=O)OC[C@H]1O[C@@H](n2cnc([Se](=O)(=O)c3ccc([N+](=O)[O-])cc3)n2)C[C@@H]1OC(C)=O	54%	18%	34%	16%	51%	28%
CC(=O)OC[C@H]1O[C@@H](n2cnc([Se](=O)(=O)c3ccc(Cl)cc3)n2)C[C@@H]1OC(C)=O	54%	16%	35%	15%	51%	26%
O=[Se](=O)(c1ccccc1)c1ncn([C@H]2C[C@H](O)[C@@H](CO)O2)n1	77%	65%	74%	33%	81%	42%
COC1=CC(=O)C[C@@H](C)[C@]12Oc1c(Cl)c(OC)cc(OC)c1C2=O [GRISEOFULVIN]	100%	90%	94%	91%	100%	95%
COc1ccc([Se](=O)(=O)c2ncn([C@@H]3O[C@H](COC(C)=O)[C@@H](OC(C)=O)[C@H]3OC(C)=O)n2)cc1	53%	17%	32%	16%	47%	44%
COc1ccc([Se](=O)(=O)c2ncn([C@H]3C[C@H](O)[C@@H](CO)O3)n2)cc1	91%	42%	48%	65%	76%	76%
Cc1ccc([Se](=O)(=O)c2ncn([C@H]3C[C@H](O)[C@@H](CO)O3)n2)cc1	81%	67%	74%	61%	80%	75%
CC(=O)OC[C@H]1O[C@@H](n2cnc([Se](=O)(=O)c3ccc(C)cc3)n2)C[C@@H]1OC(C)=O	45%	17%	31%	26%	42%	35%
CC(=O)OC[C@H]1O[C@@H](n2cnc([Se](=O)(=O)c3ccc(C)cc3)n2)[C@H](OC(C)=O)[C@@H]1OC(C)=O	52%	21%	42%	17%	51%	37%
O=[N+]([O-])c1ccc([Se](=O)(=O)c2ncn([C@H]3C[C@H](O)[C@@H](CO)O3)n2)cc1	82%	33%	63%	41%	87%	60%
O=[Se](=O)(c1ccc(Cl)cc1)c1ncn([C@H]2C[C@H](O)[C@@H](CO)O2)n1	81%	31%	65%	32%	75%	56%
O=[N+]([O-])c1ccc([Se](=O)(=O)c2ncn([C@@H]3O[C@H](CO)[C@@H](O)[C@H]3O)n2)cc1	81%	37%	59%	35%	86%	48%
